Experimental data as given in ChEMBL document CHEMBL1122781, “[(Aminomethyl)aryloxy]acetic acid esters. A new class of high-ceiling diuretics. 1. Effects of nitrogen and aromatic nuclear substitution” (J Med Chem, 1984).

Columns and labels:
[1] = test system: Canis familiaris; test: Diuretic activity was evaluated by measuring amount of Cl- during 0-6 h in urine of normotensive saline loaded dogs at 1.0 mg/kg, po; format: ADME, organism-based, Canis lupus familiaris; design: dose 1 mg/kg, route oral; conditions: dog, in vivo
Method in brief: (§1)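 Conscious female dogs, each given one oral dose per experiment. Urine and heparinized venous plasma were taken at each collection time. Urine was centrifuged and chilled, and plasma was separated within 30 min. Both were assayed for Na+, K+, Cl−, urate and glucose. Results are mean excretion in mequiv kg−1 (6 h)−1, with at least two dogs per dose.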

[2] = test system: Rattus norvegicus; test: Diuretic activity was evaluated by measuring amount of Na+ during 0-6 h in urine of normotensive saline loaded rats at 10.0 mg/kg, po; format: ADME, organism-based; design: dose 10 mg/kg, route oral; conditions: in vivo
Method in brief: (§2)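 Male normotensive Sprague–Dawley rats (275–375 g), eight per group. Test compound or vehicle (0.2% methylcellulose in water, 2 mL/kg) is given by mouth, followed at once by a 0.9% saline load equal to 5% of body weight. Rats are housed in metabolism cages without food or water. Urine is collected at 2, 6 and 24 h and assayed for Na+, K+, Cl−, uric acid and osmolality.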

[3] = test system: Canis familiaris; test: Diuretic activity was evaluated by measuring amount of Na+ during 0-6 h in urine of normotensive saline loaded dogs at 1.0 mg/kg, po; format: ADME, organism-based, Canis lupus familiaris; design: dose 1 mg/kg, route oral; conditions: dog, in vivo
Method in brief: (§3)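 Conscious dogs, each given a single oral dose per experiment, with at least two dogs per dose. Urine volume is measured; aliquots are centrifuged and chilled. Heparinized venous blood (4 mL) is drawn at each urine collection. Urine and plasma are analyzed for Na+, K+, Cl−, urate and glucose. Result is mean Na+ excretion in mequiv kg−1 (6 h)−1.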

[4] = Diuretic activity was evaluated by measuring amount of Cl- during 0-6 h in urine of normotensive […] monkey at 10mg/kg, po; format: ADME, organism-based; conditions: simiiformes, in vivo
Method in brief: (§4)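 Male and female cynomolgus monkeys, fasted 16–18 h with water until dosing, six per dose. Compound or vehicle was given by pediatric nasogastric tube, followed at once by a 50 mL/kg water load. Monkeys were kept in metabolism cages without food or water for 6 h. Urine was collected at 0–1, 1–2, 2–4 and 4–6 h, and volume, electrolytes, uric acid and glucose were measured.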

[5] = test system: Rattus norvegicus; test: Diuretic activity was evaluated by measuring amount of Na+ during 0-6 h in urine of normotensive saline loaded rats at 100.0 mg/kg, po; format: ADME, organism-based; design: dose 100 mg/kg, route oral; conditions: in vivo; method in brief: as §2
[6] = test system: Rattus norvegicus; test: Diuretic activity was evaluated by measuring amount of Cl- during 0-6 hr in urine of normotensive saline loaded rats at 0.3mg/kg, po; format: ADME, organism-based; conditions: in vivo
Method in brief: (§5)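 Male Sprague–Dawley rats (275–375 g), fed and watered ad libitum before testing but not during it, eight per group. Compound in 0.2% methylcellulose/water given orally at 2 mL/kg, immediately followed by a 0.9% saline load equal to 5% of body weight. Rats were kept in individual metabolism cages. Urine was sampled at 2, 6 and 24 h for volume, Na+, K+, Cl−, uric acid and osmolality.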

[7] = test system: Canis familiaris; test: Diuretic activity was evaluated by measuring amount of K+ during 0-6 h in urine of normotensive saline loaded dogs at 1.0 mg/kg, po; format: ADME, organism-based, Canis lupus familiaris; design: dose 1 mg/kg, route oral; conditions: dog, in vivo; method in brief: as §1
[8] = Diuretic activity was evaluated by measuring amount of K+ during 0-6 hr in urine of normotensive […] monkey at 30mg/kg, po; format: ADME, organism-based; conditions: simiiformes, in vivo; method in brief: as §4
[9] = test system: Canis familiaris; test: Diuretic activity was evaluated by measuring amount of K+ during 0-6 hr in urine of normotensive saline loaded dogs at 0.3mg/kg, po; format: ADME, organism-based, Canis lupus familiaris; conditions: dog, in vivo; method in brief: as §1
[10] = Diuretic activity was evaluated by measuring amount of K+ during 0-6 hr in urine of […] monkey at 1 mg/kg, po; format: ADME, organism-based; design: dose 1 mg/kg, route oral; conditions: simiiformes, in vivo; method in brief: as §4
[11] = Diuretic activity was evaluated by measuring amount of Na+ during 0-6 hr in urine of normotensive […] monkey at 1 mg/kg, po; format: ADME, organism-based; design: dose 1 mg/kg, route oral; conditions: simiiformes, in vivo
Method in brief: (§6)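 Male and female cynomolgus monkeys, fasted 16–18 h with water until dosing, six per dose. Compound or vehicle is given through a nasogastric tube, then a 50 mL/kg water load. No food or water for 6 h in metabolism cages. Urine is collected at 0–1, 1–2, 2–4 and 4–6 h and analyzed for electrolytes, uric acid and glucose.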

[12] = test system: Rattus norvegicus; test: Diuretic activity was evaluated by measuring amount of K+ during 0-6 hr in urine of normotensive saline loaded rats at 0.1 mg/kg, po; format: ADME, organism-based; design: dose 0.1 mg/kg, route oral; conditions: in vivo; method in brief: as §5
[13] = Diuretic activity was evaluated by measuring amount of Na+ during 0-6 hr in urine of normotensive […] monkey at 10mg/kg, po; format: ADME, organism-based; conditions: simiiformes, in vivo; method in brief: as §6
[14] = test system: Rattus norvegicus; test: Diuretic activity was evaluated by measuring amount of Na+ during 0-6 hr in urine of normotensive saline loaded rats at 0.1 mg/kg, po; format: ADME, organism-based; design: dose 0.1 mg/kg, route oral; conditions: in vivo; method in brief: as §2
[15] = test system: Canis familiaris; test: Diuretic activity was evaluated by measuring amount of Na+ during 0-6 hr in urine of normotensive saline loaded dogs at 3.0mg/kg, po; format: ADME, organism-based, Canis lupus familiaris; conditions: dog, in vivo, 3 mg/kg; method in brief: as §3
[16] = test system: Rattus norvegicus; test: Diuretic activity was evaluated by measuring amount of Cl- during 0-6 hr in urine of normotensive saline loaded rats at 1.0mg/kg, po; format: ADME, organism-based; conditions: in vivo, 1 mg/kg; method in brief: as §5
[17] = test system: Rattus norvegicus; test: Diuretic activity was evaluated by measuring amount of K+ during 0-6 h in urine of normotensive saline loaded rats at 1.0 mg/kg, po; format: ADME, organism-based; design: dose 1 mg/kg, route oral; conditions: in vivo; method in brief: as §5
[18] = test system: Canis familiaris; test: Diuretic activity was evaluated by measuring amount of Na+ during 0-6 hr in urine of normotensive saline loaded dogs at 0.1 mg/kg, po; format: ADME, organism-based, Canis lupus familiaris; design: dose 0.1 mg/kg, route oral; conditions: dog, in vivo; method in brief: as §3
[19] = test system: Canis familiaris; test: Diuretic activity was evaluated by measuring amount of Cl- during 0-6 h in urine of normotensive saline loaded dogs at 10.0 mg/kg, po; format: ADME, organism-based, Canis lupus familiaris; design: dose 10 mg/kg, route oral; conditions: dog, in vivo; method in brief: as §1
[20] = test system: Canis familiaris; test: Diuretic activity was evaluated by measuring amount of Na+ during 0-6 h in urine of normotensive saline loaded dogs at 0.03 mg/kg, po; format: ADME, organism-based, Canis lupus familiaris; design: dose 0.03 mg/kg, route oral; conditions: dog, in vivo; method in brief: as §3
[21] = test system: Rattus norvegicus; test: Diuretic activity was evaluated by measuring amount of Cl- during 0-6 hr in urine of normotensive saline loaded rats at 10.0mg/kg, po; format: ADME, organism-based; conditions: in vivo, 10 mg/kg; method in brief: as §5
[22] = Diuretic activity was evaluated by measuring amount of Cl- during 0-6 h in urine of normotensive […] monkey at 3 mg/kg, po; format: ADME, organism-based; design: dose 3 mg/kg, route oral; conditions: simiiformes, in vivo; method in brief: as §4
[23] = Diuretic activity was evaluated by measuring amount of Cl- during 0-6 hr in urine of normotensive […] monkey at 1 mg/kg, po; format: ADME, organism-based; design: dose 1 mg/kg, route oral; conditions: simiiformes, in vivo; method in brief: as §4
[24] = test system: Canis familiaris; test: Diuretic activity was evaluated by measuring amount of K+ during 0-6 hr in urine of normotensive saline loaded dogs at 0.03mg/kg, po; format: ADME, organism-based, Canis lupus familiaris; conditions: dog, in vivo; method in brief: as §1
[25] = test system: Rattus norvegicus; test: Diuretic activity was evaluated by measuring amount of Cl- during 0-6 hr in urine of normotensive saline loaded rats at 100.0mg/kg, po; format: ADME, organism-based; conditions: in vivo, 100 mg/kg; method in brief: as §5
[26] = test system: Rattus norvegicus; test: Percent change of arterial blood pressure in spontaneously hypertensive rats at the dose of 3 mg/kg (p.o.) after 6 hr (control BP(mm Hg)=221); format: functional; conditions: route oral
[27] = test system: Canis familiaris; test: Diuretic activity was evaluated by measuring amount of K+ during 0-6 hr in urine of normotensive saline loaded dogs at 0.1 mg/kg, po; format: ADME, organism-based, Canis lupus familiaris; design: dose 0.1 mg/kg, route oral; conditions: dog, in vivo; method in brief: as §1
[28] = test system: Rattus norvegicus; test: Diuretic activity was evaluated by measuring amount of K+ during 0-6 hr in urine of normotensive saline loaded rats at 3.0mg/kg, po; format: ADME, organism-based; conditions: in vivo, 3 mg/kg; method in brief: as §2
[29] = test system: Rattus norvegicus; test: Percent change of arterial blood pressure in spontaneously hypertensive rats at the dose of 10 mg/kg (p.o.) after 6 hr (control BP(mm Hg)=219); format: functional; conditions: route oral

Compound: CCOC(=O)COc1ccc(C(=O)c2ccc(O)c(CN)c2)c(Cl)c1Cl.Cl
- Diuretic activity [1]: 6.2 m equiv kg-1
- Diuretic activity [2]: 14 m equiv kg-1
- Diuretic activity [3]: 5 m equiv kg-1
- Diuretic activity [4]: 7.2 m equiv kg-1
- Diuretic activity [5]: 13.8 m equiv kg-1
- Diuretic activity [6]: 11.3 m equiv kg-1
- Diuretic activity [7]: 1.6 m equiv kg-1
- Diuretic activity [8]: 1.5 m equiv kg-1
- Diuretic activity [9]: 1 m equiv kg-1
- Diuretic activity [10]: 0.7 m equiv kg-1
- Diuretic activity [11]: 2.7 m equiv kg-1
- Diuretic activity [12]: 2.6 m equiv kg-1
- Diuretic activity [13]: 6.6 m equiv kg-1
- Diuretic activity [14]: 6.6 m equiv kg-1
- Diuretic activity [15]: 7.5 m equiv kg-1
- Diuretic activity [16]: 14.8 m equiv kg-1
- Diuretic activity [17]: 3 m equiv kg-1
- Diuretic activity [18]: 0.7 m equiv kg-1
- Diuretic activity [19]: 7 m equiv kg-1
- Diuretic activity [20]: 0.5 m equiv kg-1
- Diuretic activity [21]: 16.4 m equiv kg-1
- Diuretic activity [22]: 5.3 m equiv kg-1
- Diuretic activity [23]: 2.7 m equiv kg-1
- Diuretic activity [24]: 0.3 m equiv kg-1
- Diuretic activity [25]: 16.6 m equiv kg-1
- Change [26]: -13%
- Diuretic activity [27]: 0.6 m equiv kg-1
- Diuretic activity [28]: 3.8 m equiv kg-1
- Change [29]: -24%
